Laboratory results reported in ChEMBL document CHEMBL1142087 (Antimicrob Agents Chemother, 2007).
Activity calls are given as the source filed them. No cut-off for these calls is given here.

What was measured:
Mus musculus [1] = assay: Effect on survival of BALB/c mouse infected with influenza A virus (A/duck/Minnesota/1525/1981 (H5N1)) at 300 mg/kg/day, po qid for 5 days administered 60 hrs after infection relative to carboxymethyl cellulose; type: functional, organism-based
Mus musculus [2] = assay: Inhibition of increase in lung weight of BALB/c mouse infected with influenza A virus (A/duck/Minnesota/1525/1981 (H5N1)) at 100 mg/kg/day, po qid for 5 days administered 1 hr after infection measured on day 6 relative to carboxymethyl cellulose; type: functional
Mus musculus [3] = assay: Lowering of Arterial oxygen saturation decline in BALB/c mouse infected with influenza A virus (A/duck/Minnesota/1525/1981 (H5N1)) at 300 mg/kg/day, po twice daily for 5 days administered 1 hr after infection measured on day 11 relative to carboxymethyl cellulose; type: functional
Mus musculus [4] = assay: Effect on survival of BALB/c mouse infected with influenza A virus (A/duck/Minnesota/1525/1981 (H5N1)) at 300 mg/kg/day, po qid for 5 days administered 36 hrs after infection relative to carboxymethyl cellulose; type: functional, organism-based
Mus musculus [5] = assay: Lowering of Arterial oxygen saturation decline in BALB/c mouse infected with influenza A virus (A/duck/Minnesota/1525/1981 (H5N1)) at 3 mg/kg/day, po twice daily for 5 days administered 1 hr after infection measured on day 11 relative to carboxymethyl cellulose; type: functional
Method in brief: (§1)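 Arterial oxygen saturation was measured by pulse oximeter, with the ear probe placed on the thigh and read after 30 s stabilization. Values were taken on day 11, 10 mice per group. Mice dead from infection were assigned 75%. Means were compared with CMC controls by t test.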

Mus musculus [6] = assay: Lowering of arterial oxygen saturation decline in BALB/c mouse infected with influenza A virus (A/duck/Minnesota/1525/1981 (H5N1)) at 300 mg/kg/day, po qid for 5 days administered 60 hrs after infection measured on day 11 relative to carboxymethyl cellulose; type: functional
Mus musculus [7] = assay: Effect on survival of BALB/c mouse infected with influenza A virus (A/duck/Minnesota/1525/1981 (H5N1)) at 100 mg/kg/day, po twice daily for 5 days administered 1 hr after infection relative to carboxymethyl cellulose; type: functional, organism-based
Mus musculus [8] = assay: Lowering of arterial oxygen saturation decline in BALB/c mouse infected with influenza A virus (A/duck/Minnesota/1525/1981 (H5N1)) at 300 mg/kg/day, po qid for 5 days administered 96 hrs after infection measured on day 11 relative to carboxymethyl cellulose; type: functional
Mus musculus [9] = assay: Lowering of Arterial oxygen saturation decline in BALB/c mouse infected with influenza A virus (A/duck/Minnesota/1525/1981 (H5N1)) at 10 mg/kg/day, po twice daily for 5 days administered 1 hr after infection measured on day 11 relative to carboxymethyl cellulose; type: functional; method in brief: as §1
Mus musculus [10] = assay: Lowering of arterial oxygen saturation decline in BALB/c mouse infected with influenza A virus (A/duck/Minnesota/1525/1981 (H5N1)) at 30 mg/kg/day, po once daily for 5 days administered 1 hr after infection measured on day 11 relative to carboxymethyl cellulose; type: functional
Mus musculus [11] = assay: Effect on survival of BALB/c mouse infected with influenza A virus (A/duck/Minnesota/1525/1981 (H5N1)) at 300 mg/kg/day, po qid for 5 days administered 24 hrs after infection relative to carboxymethyl cellulose; type: functional, organism-based
Mus musculus [12] = assay: Lowering of Arterial oxygen saturation decline in BALB/c mouse infected with influenza A virus (A/duck/Minnesota/1525/1981 (H5N1)) at 100 mg/kg/day, po qid for 5 days administered 1 hr after infection measured on day 11 relative to carboxymethyl cellulose; type: functional; method in brief: as §1
Mus musculus [13] = assay: Effect on survival of BALB/c mouse infected with influenza A virus (A/duck/Minnesota/1525/1981 (H5N1)) at 3 mg/kg/day, po once daily for 5 days administered 1 hr after infection relative to carboxymethyl cellulose; type: functional, organism-based
Mus musculus [14] = assay: Lowering of arterial oxygen saturation decline in BALB/c mouse infected with influenza A virus (A/duck/Minnesota/1525/1981 (H5N1)) at 10 mg/kg/day, po once daily for 5 days administered 1 hr after infection measured on day 11 relative to carboxymethyl cellulose; type: functional
Mus musculus [15] = assay: Lowering of Arterial oxygen saturation decline in BALB/c mouse infected with influenza A virus (A/duck/Minnesota/1525/1981 (H5N1)) at 30 mg/kg/day, po twice daily for 5 days administered 1 hr after infection measured on day 11 relative to carboxymethyl cellulose; type: functional; method in brief: as §1
Mus musculus [16] = assay: Inhibition of increase in lung weight of BALB/c mouse infected with influenza A virus (A/duck/Minnesota/1525/1981 (H5N1)) at 300 mg/kg/day, po qid for 5 days administered 1 hr after infection measured on day 6 relative to carboxymethyl cellulose; type: functional
Mus musculus [17] = assay: Effect on survival of BALB/c mouse infected with influenza A virus (A/duck/Minnesota/1525/1981 (H5N1)) at 300 mg/kg/day, po qid for 5 days administered 1 hr after infection relative to carboxymethyl cellulose; type: functional, organism-based
Mus musculus [18] = assay: Lowering of arterial oxygen saturation decline in BALB/c mouse infected with influenza A virus (A/duck/Minnesota/1525/1981 (H5N1)) at 300 mg/kg/day, po qid for 5 days administered 72 hrs after infection measured on day 11 relative to carboxymethyl cellulose; type: functional
Mus musculus [19] = assay: Effect on survival in BALB/c mouse infected with influenza A virus (A/duck/Minnesota/1525/1981 (H5N1)) at 300 mg/kg/day, po administered 48 hrs after infection relative to carboxymethyl cellulose; type: functional, organism-based
Mus musculus [20] = assay: Effect on survival in BALB/c mouse infected with influenza A virus (A/duck/Minnesota/1525/1981 (H5N1)) at 300 mg/kg/day, po administered 4 hrs after infection relative to carboxymethyl cellulose; type: functional, organism-based
Mus musculus [21] = assay: Effect on survival in BALB/c mouse infected with influenza A virus (A/duck/Minnesota/1525/1981 (H5N1)) at 600 mg/kg/day, po administered 4 hrs after infection relative to carboxymethyl cellulose; type: functional, organism-based
Mus musculus [22] = assay: Effect on survival of BALB/c mouse infected with influenza A virus (A/duck/Minnesota/1525/1981 (H5N1)) at 300 mg/kg/day, po once daily for 5 days administered 1 hr after infection relative to carboxymethyl cellulose; type: functional, organism-based
Mus musculus [23] = assay: Effect on survival in BALB/c mouse infected with influenza A virus (A/duck/Minnesota/1525/1981 (H5N1)) at 600 mg/kg/day, po administered 60 hrs after infection relative to carboxymethyl cellulose; type: functional, organism-based
Mus musculus [24] = assay: Effect on survival of BALB/c mouse infected with influenza A virus (A/duck/Minnesota/1525/1981 (H5N1)) at 100 mg/kg/day, po once daily for 5 days administered 1 hr after infection relative to carboxymethyl cellulose; type: functional, organism-based
Mus musculus [25] = assay: Lowering of arterial oxygen saturation decline in BALB/c mouse infected with influenza A virus (A/duck/Minnesota/1525/1981 (H5N1)) at 300 mg/kg/day, po qid for 5 days administered 36 hrs after infection measured on day 11 relative to carboxymethyl cellulose; type: functional

NC(=O)c1nc(F)cnc1O [FAVIPIRAVIR]
Activity (Mus musculus [1]): Active | Activity (Mus musculus [2]): 140 mg | Activity (Mus musculus [3]): 86.9% | Activity (Mus musculus [4]): Active | Activity (Mus musculus [5]): 75% | Activity (Mus musculus [6]): 84.6% | Activity (Mus musculus [7]): Active | Activity (Mus musculus [8]): 81.2% | Activity (Mus musculus [9]): 75.5% | Activity (Mus musculus [10]): 81.4% | Activity (Mus musculus [11]): Active | Activity (Mus musculus [12]): 85.9% | Activity (Mus musculus [13]): inactive | Activity (Mus musculus [14]): 77% | Activity (Mus musculus [15]): 79.8% | Activity (Mus musculus [16]): 146 mg | Activity (Mus musculus [17]): Active | Activity (Mus musculus [18]): 84.1% | Activity (Mus musculus [19]): Active | Activity (Mus musculus [20]): Active | Activity (Mus musculus [21]): Active | Activity (Mus musculus [22]): Active | Activity (Mus musculus [23]): Active | Activity (Mus musculus [24]): Active | Activity (Mus musculus [25]): 84.6%
